The nature of data set [1]: Absolute oral bioavailability was evaluated in saline solution at a dose of 20 mg/kg orally. Type of data set: ADME, organism-based. Conditions: eutheria, in vivo. Put shortly: (§1)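 Fasted male Wistar rats, groups of 3–4, given a single 20 mg/kg dose po or iv in the stated vehicle. Heparinized plasma was drawn from a jugular-vein cannula at serial times out to 24 h and assayed by validated HPLC-fluorescence. Absolute bioavailability is the dose-normalized ratio of AUC after po dosing to AUC after iv dosing.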

Data set [2] is described as follows: Pharmacokinetic parameter AUC was evaluated in saline solution at a dose of 20 mg/kg orally. Format: ADME, organism-based. Set-up: dose 20 mg/kg, route oral. Conditions: in vivo, po. The method, boiled down: (§2)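 Fasted male Wistar rats, groups of 3–4, given a single oral 20 mg/kg dose in the stated vehicle. Heparinized plasma was collected from an implanted jugular-vein cannula at serial times out to 24 h, kept frozen, and assayed by validated HPLC-fluorescence. Cmax, tmax, AUC(0–∞) and terminal t1/2 were obtained by noncompartmental analysis. Values are means (%RSD).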

Data set [3] is described as follows: Pharmacokinetic parameter tmax was evaluated in Hp-beta-CD solution at a dose of 20 mg/kg orally. Type of data set: ADME, organism-based. Set-up: dose 20 mg/kg, route oral. As to conditions: in vivo, po. Put shortly: as §2
The test system of data set [4] is Mus musculus. Description: Concentration in forebrain after intravenous injection evaluated after 10 min. at a dose of 10 mg/kg; Below low level of detection. Set-up: dose 10 mg/kg. Type of data set: functional, organism-based. The method, boiled down:
(§3)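 Ex vivo binding: mice were dosed iv with compound or vehicle, given either as saline or as 10% EtOH–60% propylene glycol–30% saline. Forebrains were taken at 5, 10 or 20 min, homogenized in HEPES buffer with bacitracin at pH 7.2, and incubated with 50 pM [125I]BH-CCK8s for 2 h at 22 °C. After filtration, bound radioligand was gamma-counted and read against calibration curves prepared in vehicle tissue. Detection limit was about 1 pmol/forebrain. n = 3–13.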

Data set [5] is described as follows: Absolute oral bioavailability was evaluated in Hp-beta-CD solution at a dose of 20 mg/kg orally. Type of data set: ADME, organism-based. As to conditions: eutheria, in vivo. The method, boiled down:
as §1

Data set [6] in a line: Maximum plasma concentration was evaluated in Hp-beta-CD solution at a dose of 20 mg/kg orally. Set-up: dose 20 mg/kg, route oral. As to conditions: po. Type of data set: ADME, organism-based. Put shortly: as §2
In data set [7] the test system is Mus musculus. Description: Concentration in forebrain after intravenous injection evaluated after 5 min. at a dose of 10 mg/kg. Format: functional. Put shortly: as §3
Data set [8] is described as follows: Pharmacokinetic parameter AUC was evaluated in Hp-beta-CD solution. Type of data set: ADME. Put shortly:
as §2

The subject of data set [9] is Mus musculus. Description: Concentration in forebrain after intravenous injection evaluated after 20 min. at a dose of 10 mg/kg. Type of data set: functional. The method, boiled down: as §3
A short description of data set [10]: Maximum plasma concentration was evaluated in saline solution at a dose of 20 mg/kg orally. Type of data set: ADME, organism-based. Set-up: dose 20 mg/kg, route oral. As to conditions: po. The method, boiled down:
as §2

Data set [11] can be described thus: Pharmacokinetic parameter tmax was evaluated in saline solution at a dose of 20 mg/kg orally. Type of data set: ADME, organism-based. Set-up: dose 20 mg/kg, route oral. Conditions: in vivo, po. Put shortly:
as §2

For data set [12], the system named is Mus musculus. Description: Concentration in forebrain after intravenous injection evaluated after 20 min. at a dose of 1 mg/kg. Type of data set: functional. Put shortly:
as §3

Data set [13] in a line: Pharmacokinetic parameter half-life was evaluated in 100% PEG solution. Format: ADME, organism-based. As to conditions: in vivo. The method, boiled down: as §2
Data set [14] can be described thus: Maximum plasma concentration was evaluated in 0.5% methylcellulose suspension at a dose of 20 mg/kg orally. Format: ADME, organism-based. Set-up: dose 20 mg/kg, route oral. Conditions: po. Put shortly:
as §2

Data set [15] can be described thus: Absolute oral bioavailability evaluated in 0.5% methylcellulose suspentionat a dose of 20 mg/kg orally. Type of data set: ADME, organism-based. Conditions: eutheria, in vivo. Put shortly:
as §1

Data set [16] relates to Mus musculus. Description: Concentration in forebrain after intravenous injection evaluated after 5 min. at a dose of 1 mg/kg. Format: functional. Put shortly:
as §3

In data set [17] the target is T1, Gastrin/cholecystokinin type B receptor (Mus musculus, UniProt P56481).
T1 sequence (P56481 whole entry): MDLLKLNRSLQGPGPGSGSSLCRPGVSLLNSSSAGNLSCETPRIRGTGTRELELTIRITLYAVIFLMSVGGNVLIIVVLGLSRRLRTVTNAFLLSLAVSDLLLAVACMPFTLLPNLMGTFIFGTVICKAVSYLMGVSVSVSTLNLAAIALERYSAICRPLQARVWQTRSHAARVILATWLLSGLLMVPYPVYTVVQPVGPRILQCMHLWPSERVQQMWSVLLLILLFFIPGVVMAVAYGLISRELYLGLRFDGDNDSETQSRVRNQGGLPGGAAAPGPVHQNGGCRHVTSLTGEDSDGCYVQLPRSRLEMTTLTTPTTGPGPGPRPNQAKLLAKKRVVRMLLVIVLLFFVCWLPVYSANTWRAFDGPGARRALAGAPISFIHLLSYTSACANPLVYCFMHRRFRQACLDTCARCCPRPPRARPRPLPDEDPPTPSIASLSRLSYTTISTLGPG
Description: Inhibitory concentration against radioligand [125I]Bolton-Hunter labeled CCK-8 to cholecystokinin type B receptor in the mouse cerebral cortex. Type of data set: tissue-based.

Data set [18] relates to Mus musculus. Description: Concentration in forebrain after intravenous injection evaluated after 10 min. at a dose of 1 mg/kg. Type of data set: functional. The method, boiled down: as §3
Data set [19] in a line: Pharmacokinetic parameter AUC was evaluated in HP-beta-CD solution at a dose of 20 mg/kg orally. Set-up: dose 20 mg/kg, route oral. Conditions: in vivo, po. Format: ADME, organism-based. Put shortly:
as §2

Data set [20] can be described thus: Pharmacokinetic parameter half-life was evaluated in HP-beta-CD solution at a dose of 20 mg/kg orally. Type of data set: ADME, organism-based. Set-up: dose 20 mg/kg, route oral. As to conditions: in vivo, po. The method, boiled down: as §2
Data set [21] can be described thus: Pharmacokinetic parameter tmax was evaluated in DMA:H2O solution at a dose of 20 mg/kg orally. Type of data set: ADME, organism-based. Set-up: dose 20 mg/kg, route oral. Conditions: in vivo, po. The method, boiled down:
as §2

Data set [22] in a line: Pharmacokinetic parameter tmax was evaluated in HP-beta-CD solution at a dose of 20 mg/kg orally. Format: ADME, organism-based. Set-up: dose 20 mg/kg, route oral. Conditions: in vivo, po. The method, boiled down: as §2
A short description of data set [23]: Ratio of IC50 towards CCK-A receptor and CCK-B receptor.
Data set [24] is described as follows: Pharmacokinetic parameter AUC was evaluated in 0.5% methylcellulose suspension at a dose of 20 mg/kg orally. Format: ADME, organism-based. Set-up: dose 20 mg/kg, route oral. Conditions: in vivo, po. Put shortly: as §2
The nature of data set [25]: Maximum plasma concentration evaluated in 100% PEG solution at a dose of 20 mg/kg orally. Type of data set: ADME, organism-based. Set-up: dose 20 mg/kg, route oral. Conditions: po. The method, boiled down: as §2
A short description of data set [26]: Pharmacokinetic parameter AUC was evaluated in 100% PEG solution at a dose of 20 mg/kg orally. Conditions: in vivo, po. Set-up: dose 20 mg/kg, route oral. Type of data set: ADME, organism-based. Put shortly: as §2
Data set [27] is described as follows: Pharmacokinetic parameter tmax evaluated in 0.5% methylcellulose suspension at a dose of 20 mg/kg orally. Format: ADME, organism-based. Set-up: dose 20 mg/kg, route oral. As to conditions: in vivo, po. Put shortly: as §2
Data set [28] can be described thus: Pharmacokinetic parameter half-life was evaluated in DMA:H2O solution at a dose of 20 mg/kg orally. Format: ADME, organism-based. Set-up: dose 20 mg/kg, route oral. Conditions: in vivo, po. The method, boiled down: as §2
Data set [29] is described as follows: Maximum plasma concentration evaluated in HP-beta-CD solution at a dose of 20 mg/kg orally. Set-up: dose 20 mg/kg, route oral. Conditions: po. Type of data set: ADME, organism-based. The method, boiled down: as §2
Data set [30] is described as follows: Pharmacokinetic parameter tmax was evaluated in 100% PEG solution at a dose of 20 mg/kg orally. Format: ADME, organism-based. Set-up: dose 20 mg/kg, route oral. As to conditions: in vivo, po. Put shortly:
as §2

Data set [31] is described as follows: Absolute oral bioavailability was evaluated in DMA:H2O solution at a dose of 20 mg/kg orally. As to conditions: eutheria, in vivo. Type of data set: ADME, organism-based. The method, boiled down: as §1
A short description of data set [32]: Oral bioavailability (dosed in HP-beta-CD solution) (dose 20 mg/kg p.o.). Format: ADME, organism-based. As to conditions: eutheria, in vivo. The method, boiled down:
as §1

A short description of data set [33]: Absolute oral bioavailability was evaluated in 100% PEG solution at a dose of 20 mg/kg orally. As to conditions: eutheria, in vivo. Type of data set: ADME, organism-based. Put shortly: as §1
A short description of data set [34]: Maximum plasma concentration was evaluated in DMA:H2O solution at a dose of 20 mg/kg orally. Set-up: dose 20 mg/kg, route oral. As to conditions: po. Type of data set: ADME, organism-based. Put shortly:
as §2

Data set [35] can be described thus: Pharmacokinetic parameter AUC was evaluated in DMA:H2O solution at a dose of 20 mg/kg orally. Format: ADME, organism-based. Set-up: dose 20 mg/kg, route oral. As to conditions: in vivo, po. The method, boiled down: as §2
Data set [36] concerns the target T2, Cholecystokinin receptor type A (Rattus norvegicus, UniProt P30551).
T2 sequence (P30551 whole entry): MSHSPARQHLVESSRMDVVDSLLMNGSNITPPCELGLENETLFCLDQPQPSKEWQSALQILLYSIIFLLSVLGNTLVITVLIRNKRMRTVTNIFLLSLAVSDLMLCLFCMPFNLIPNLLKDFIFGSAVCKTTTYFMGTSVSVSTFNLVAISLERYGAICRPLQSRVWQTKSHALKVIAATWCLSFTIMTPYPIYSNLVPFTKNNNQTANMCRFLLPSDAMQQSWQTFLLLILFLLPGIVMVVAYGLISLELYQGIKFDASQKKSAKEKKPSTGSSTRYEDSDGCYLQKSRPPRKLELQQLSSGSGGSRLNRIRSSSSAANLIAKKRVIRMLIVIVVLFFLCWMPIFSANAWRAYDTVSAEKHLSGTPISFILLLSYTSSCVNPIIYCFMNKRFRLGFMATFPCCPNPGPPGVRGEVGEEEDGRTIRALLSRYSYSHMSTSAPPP
Description: Inhibitory concentration against radioligand [125I]Bolton-Hunter labeled CCK-8 to cholecystokinin type A receptor in the rat pancreas.

The structures appear in SMILES notation. The source made the active and inactive calls. Where only a bound is given, the exact number is not on record here.

A word on the bioavailability: it is the share of a dose that reaches the circulation, judged against a reference dose that is usually intravenous. A high value points to good availability. A word on the AUC: it is concentration integrated over time. Lower therefore signals low exposure. The term Tmax denotes the time at which the peak concentration occurs. Usually Cmax stands for the maximum level reached in the sampled fluid or tissue. As for `C[C@](Cc1c[nH]c2ccccc12)(NC(=O)OC1[C@H]2C[C@@H]3C[C@@H](C[C@H]1C3)C2)C(=O)NC[C@H](NC(=O)CCC(=O)O)c1ccccc1` (stereo partly specified) [CI-988], the bioavailability in [1] is 3.2%; in data set [5], under 1%. The results for the AUC in [2] and in data set [8] were 134 ng·h/mL and 2.3 ng·h/mL, respectively. The Tmax is 0.25 h in data set [3] and 2.3 h in [11]. For the same compound, in the data set on Mus musculus [4], the Brain level entry was “inactive”. Also, the maximum concentration (Cmax) in [6] was 5 ng/mL; in data set [10], 32 ng/mL. The Brain level stood at 10 pmol/forebrain in the data set on Mus musculus [7] and 8 pmol/forebrain with Mus musculus [9].

In general, half-life refers to the time needed for the level to fall by half in the phase considered. A low value points to fast loss. By IC50 is commonly meant the concentration that gives 50% inhibition. As for `C[C@](Cc1c[nH]c2ccccc12)(NC(=O)OC1C2CC3CC(C2)CC1C3)C(=O)N[C@H](CO)Cc1ccccc1` (stereo partly specified), the Brain level in the data set with Mus musculus [12] is 43 pmol/forebrain; in the data set with Mus musculus [16], 40 pmol/forebrain; in the data set on Mus musculus [18] it was 68 pmol/forebrain. For the same compound, the half-life in data set [13] is 1.1 h; in [20], 1.5 h; in data set [28] it was 2.3 h. Besides, the Cmax in data set [14] turned out to be 42 ng/mL; in [25] it was 167 ng/mL; in data set [29], 416 ng/mL; in data set [34], 212 ng/mL. For the same compound, the bioavailability stood at 2% in data set [15], 9.6% in data set [31], 16% in data set [32] and 9.6% in [33]. The IC50 was 6.3 nM in [17] and 780 nM in data set [36]. Moreover, the AUC in data set [19] turned out to be 1440 ng·h/mL; in data set [24] it was 188 ng·h/mL; in [26], 886 ng·h/mL; in data set [35] it was 890 ng·h/mL. In addition, the Tmax in data set [21] worked out at 1.2 h; in data set [22] it was 0.9 h; in data set [27], 2.9 h; in data set [30] it was 2.8 h. Also, the Ratio in [23] came out at 123.
